Runt-SMMHC FRET = blocks binding of human RUNX1 Runt domain to CBFb-SMMHC | Q01196+Q13951 | Cerulean-Runt/Venus-CBFb-SMMHC FRET ratio 530/480, 1 h | inhibition, % at 20 µM | 220,000 tested, 0.74% active;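 active means mean inhibition across duplicate retests at 20 µM reaching about 50%, limit read from the data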;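 further: 0% = DMSO wells and 100% = wells with excess untagged CBFb-SMMHC; inhibitors lower the FRET ratio by blocking Runt binding to CBFb-SMMHC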
RanGTP-Imp inh = inhibitors of RanGTP-importin-beta interaction, primary screen, biochemical, FRET, CFP-Ran, YFP-importin-beta, homogeneous | cell-free CFP-Ran/YFP-importin-beta FRET ratio | inhibition, % (concentration not given with the values) | 300,000 tested, 1.1% active | AID 2216;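 active means more than half of the replicate wells show a fall in the fluorescence ratio signal beyond about 16%, limit read from the data, passing the limit was not always enough; inconclusive means exactly half of the replicate wells pass the set limit; inactive means fewer than half of replicates pass the limit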;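 further: 0% = DMSO wells and 100% = Ran loaded with GDP instead of GTP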
Hck Nef HTS = blocks Nef-activated human Hck kinase. Recombinant Hck-YEEI plus Nef, Z-Lyte FRET kinase assay. 220,000 tested, 0.68% active. P08631. inhibition, % at 20 µM;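 active means Hck-Nef kinase inhibition above about 50%, limit read from the data; inactive means inhibition below that limit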;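 further: 0% = DMSO with Hck plus Nef and 100% = Hck alone without Nef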
p-CIP stab down = lowers stability of the mouse p/CIP coactivator protein. Q05BA5. AID 1984. decrease of EGFP signal, % at 10 µM. 290,000 tested, 0.01% active. F442A p/CIP-EGFP cells, EGFP fluorescence, 16 h;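 active means EGFP signal decrease of at least 30% at 10 µM or well 3 SD below plate mean, unless failing retest; inactive means the rest, including hits failing retest or dose response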
Runt-CBFb FRET = inhibitors of human RUNX1 Runt domain binding to CBFb; Cerulean-Runt/Venus-CBFb FRET ratio 530/480, 1 h; inhibition, % at 20 µM; 220,000 tested, 0.46% active;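 active means inhibition over about 50% at 20 µM in the single-dose screen, limit read from the data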;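 further: 0% = DMSO wells and 100% = excess unlabeled CBFb competitor control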
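Assay system: Cerulean-Runt domain fusion protein, energy donor; Signal: fluorescence energy transfer, 422 nm excitation, 530/480 nm emission; Timing: 1 h compound exposure, room temperature; Control set: unlabeled CBFb; Medium: Tris buffer pH 7.5 with salts and BSA; Compound: single test concentration of 20 µM, 1% DMSO final; Probe or stimulus: Venus-CBFb 100 nM.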
DSG3 Ab inh = blocks pemphigus antibody binding to human desmoglein-3. 310,000 tested, 0.48% active. binding (percent of control), % at 10 µM. DSG3-coupled beads, scFv-anti-DSG3-GFP binding, flow cytometry; stronger effect = lower value;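 active means binding more than 3 SD below its plate's average and above zero; inconclusive means below that plate limit but binding exactly zero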;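 further: hits lower antibody fragment binding to DSG3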
Target sequence (P32926 whole entry, looked up, the tested form may be a part): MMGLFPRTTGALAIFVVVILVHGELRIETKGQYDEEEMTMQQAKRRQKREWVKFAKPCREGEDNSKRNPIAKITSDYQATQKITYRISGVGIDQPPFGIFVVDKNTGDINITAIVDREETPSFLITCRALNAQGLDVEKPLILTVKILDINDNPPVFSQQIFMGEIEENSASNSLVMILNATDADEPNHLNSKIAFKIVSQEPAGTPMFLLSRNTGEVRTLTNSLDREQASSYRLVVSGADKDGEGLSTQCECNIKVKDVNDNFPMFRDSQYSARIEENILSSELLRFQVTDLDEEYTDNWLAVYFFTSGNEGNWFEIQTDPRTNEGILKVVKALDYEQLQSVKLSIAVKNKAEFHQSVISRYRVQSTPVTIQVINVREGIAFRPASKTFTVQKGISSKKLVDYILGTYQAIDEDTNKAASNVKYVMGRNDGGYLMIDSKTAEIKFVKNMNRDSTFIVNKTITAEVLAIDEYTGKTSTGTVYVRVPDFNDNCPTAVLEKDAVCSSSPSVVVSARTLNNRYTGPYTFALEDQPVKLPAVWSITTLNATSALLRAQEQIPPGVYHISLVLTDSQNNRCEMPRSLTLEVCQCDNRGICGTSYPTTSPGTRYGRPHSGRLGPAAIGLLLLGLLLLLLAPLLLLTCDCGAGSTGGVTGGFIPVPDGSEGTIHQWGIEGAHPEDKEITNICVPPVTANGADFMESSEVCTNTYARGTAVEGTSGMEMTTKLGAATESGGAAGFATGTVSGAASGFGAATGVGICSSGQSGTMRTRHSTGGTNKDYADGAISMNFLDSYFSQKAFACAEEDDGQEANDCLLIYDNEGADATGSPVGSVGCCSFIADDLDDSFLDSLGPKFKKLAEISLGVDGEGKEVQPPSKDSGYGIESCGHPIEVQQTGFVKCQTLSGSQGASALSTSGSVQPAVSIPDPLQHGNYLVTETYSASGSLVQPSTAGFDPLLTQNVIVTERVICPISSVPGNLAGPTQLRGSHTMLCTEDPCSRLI
Hck Nef conf = confirmation of Hck-Nef kinase inhibitors | 1,300 tested, 28% active | Recombinant Hck-YEEI:Nef, Z-Lyte FRET kinase assay | calls only at 10 µM | shares compounds with Hck Nef HTS;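 active means average inhibition of at least 50%, with Z-scores no higher than 3 in both the phospho-tyrosine peptide and fluorescence counterscreens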
* marks the source's active call; other numbers are inactive results; i = inactive; ? = inconclusive; · = not tested or not shown; + = active, no number. Hits are enriched below; roughly 2.1% of the tested compounds scored in any of these assays.

SMILES | Runt-SMMHC FRET | RanGTP-Imp inh | Hck Nef HTS | p-CIP stab down | Runt-CBFb FRET | DSG3 Ab inh | Hck Nef conf
COc1ccc2oc(/C=C/N(C)C)c(C(=O)c3ccc(Cl)cc3)c2c1 | -12 | 2 | 98* | -3 | 3 | 113 | i
CCCc1cc(C(=O)Nc2cccc(-c3nn[nH]n3)c2)sc1C | · | · | · | · | · | 101 | ·
CCOC(=O)c1sc2nc3c(SCCC#N)cc(C(=O)c4cc(F)ccc4O)cn3c(=O)c2c1C | -69 | 0 | 4 | -29 | -23 | 102 | ·
Nc1nn2cc(-c3ccc(Br)cc3)nc2c2ccccc12 | 1 | -4 | 64* | 2 | 0 | 90 | i
CCOc1cc(/C=C(/C#N)c2nc3ccccc3[nH]2)ccc1OCc1ccc(C(=O)O)o1 | 26 | 0 | 64* | -3 | 15 | 101 | ·
COC(=O)c1nccnc1C(=O)Nc1ccccc1N1CCOCC1 | · | 1 | · | 16 | · | 96 | ·
Nc1cc(-c2ccccc2)nn1Cc1ccccc1 | -2 | 32* | -16 | -4 | -1 | 109 | ·
Fc1ccc(/C=N/Nc2ncnc3nc[nH]c23)cc1F | 2 | 1 | 68* | -11 | -5 | 104 | +
COC(=O)/C=c1/s/c(=C(\C#N)C(=O)NCc2ccco2)n(-c2ccccc2)c1=O | -4 | -3 | 2 | -8 | 4 | 97 | ·
CCOC(=O)c1ccc(NC(=O)Cn2ncc(Cl)c(Cl)c2=O)cc1 | -7 | -3 | 59* | 2 | -5 | 97 | +
Cc1nnc(NC(=O)CCn2c(=O)oc3ccccc32)s1 | · | 1 | · | -7 | · | 89 | ·
O=c1c2ccccc2n(CC(O)CN2CCCCC2)c2ccccc12 (configuration not stated) | 81* | 96* | 154* | -2 | 61* | 93 | ·
COC(=O)c1sc(NC(=O)c2cc(C)on2)nc1C | · | 0 | · | 9 | · | 101 | ·
O=C1NC(c2ccccc2O)Nc2ccccc21 (configuration not stated) | · | 3 | · | -65 | · | 117 | ·
Nc1[nH]nc2nc(N3CCOCC3)nc(-c3ccccc3)c12 | 4 | -4 | 67* | -9 | 0 | 107 | +
Cc1nc2c(cc1C(=O)N/N=C/c1ccc([N+](=O)[O-])cc1)c(=O)n(C)c(=O)n2C | -2 | -5 | 6 | -3 | -1 | -7.8* | ·
COc1ccc(-[n+]2c(C)cc(/C=C3\Sc4ccccc4N3C)cc2C)cc1 | 44 | ? | -8 | -589 | 5 | 139 | ·
O=C(Nc1nccs1)c1ccc(N2C(=O)[C@@H]3[C@H](C2=O)[C@H]2C=C[C@@H]3C2)cc1 | 2 | 1 | 30 | -153 | 2 | 69* | ·
Cc1ccc(NC(=O)COC(=O)/C=C/c2ccc(Br)o2)cc1S(=O)(=O)N(C)C | -3 | 4 | 53* | -4 | 0 | 96 | i
CCN1CCN(Cc2ccc(NC(=O)c3ccc(C)c(NC(=O)c4ccnnc4)c3)cc2C(F)(F)F)CC1 | 1 | 0 | 55* | -6 | 2 | 102 | i
CCc1cc(=O)oc2cc3occ(C)c3cc12 | 1 | 0 | 8 | -15 | 0 | 96 | ·
COc1cc(N=Nc2ccc(C)cc2S(N)(=O)=O)c(C)cc1N | · | · | · | · | · | 98 | ·
CCOC(=O)CNC(=O)Cn1cnc2c(oc3ccccc32)c1=O | · | ? | · | 4 | · | 96 | ·
COc1ccc(C2=CC3=C(Br)C(=O)C(C)(OC(=O)c4ccco4)C(=O)C3=CO2)cc1 (configuration not stated) | -31 | -1 | 92* | -8 | 5 | 88 | +
Cc1ccc(S(=O)(=O)N2CC(C)N(C(=O)N3CCOCC3)C2C)cc1 (configuration not stated) | · | 1 | · | -9 | · | 107 | ·
SMILES | Runt-SMMHC FRET | RanGTP-Imp inh | Hck Nef HTS | p-CIP stab down | Runt-CBFb FRET | DSG3 Ab inh | Hck Nef conf
CCC(=O)OC1(C)C(=O)C=C2C=C(c3ccsc3)OC=C2C1=O (configuration not stated) | -19 | 3 | 65* | -16 | 4 | 91 | +
COc1cc([N+](=O)[O-])ccc1-c1ccc(/C=N/NC(=O)c2ccccc2O)o1 | -36 | -23 | 74* | -2 | -18 | · | i
COc1ccc(CCn2c(=N)c(C(=O)NCCN3CCOCC3)cc3c(=O)n4cccc(C)c4nc32)cc1OC | · | 11 | · | 12 | · | 104 | ·
CN(c1ccccc1)S(=O)(=O)c1cccc(C(=O)OCC(=O)Nc2ccc(C(N)=O)cc2)c1 | · | · | · | · | · | 94 | ·
CCc1nnc(NC(=O)CSc2nnc(-c3ccccc3O)n2CC)s1 | -1 | 5 | -2 | -4 | 0 | 97 | ·
CCOc1cc(N2CCOCC2)c(OCC)cc1NC(=O)c1ccc2ccccc2n1 | -2 | -2 | 64* | -5 | 2 | 104 | i
O=C(Cn1ccc2ccccc2c1=O)NCC(=O)N1CCN(c2ccccc2F)CC1 | · | -1 | · | -2 | · | · | ·
Cc1cc2nc(-c3ccc(SCC(=O)Nc4ccc(S(=O)(=O)NC5CC5)cc4)nc3)[nH]c2cc1C | -7 | 0 | 87* | -4 | -6 | 104 | +
O=C(c1ccc(S(=O)(=O)Nc2ccccc2F)cc1)N1CCN(c2ccccc2O)CC1 | · | 2 | · | · | · | 91 | ·
CCc1c(C)c2ccc(O)c(CN(C)C)c2oc1=O | 131* | 9 | 59* | -13 | 50 | 107 | ·
Brc1ccc(Nc2ncnc3[nH]ncc23)cc1 | 0 | 4 | 51* | -2 | -2 | 103 | i
CN1CCN(CC(=O)NN(Cc2ccccc2)c2ccccc2)CC1 | 0 | -3 | 7 | -12 | 3 | 77* | ·
COc1cc(NC(=O)COc2cc3oc(=O)cc(C)c3cc2Cl)cc(OC)c1OC | · | ? | · | -10 | · | 102 | ·
CCC1=C(c2ccc(OC)cc2)CCC(C(=O)O)C1C (configuration not stated) | · | · | · | · | · | 121 | ·
O=C(NCCN1CCOCC1)c1cc2c(=O)n3ccccc3nc2n1Cc1ccccc1 | 48 | 6 | 52* | -3 | 20 | · | i
O=C(c1ccco1)N1C(=O)c2cccc3cccc1c23 | -6 | · | 6 | -8 | -2 | 134 | ·
CCC(=O)NC1=C(Cl)C(=O)C(NC(=O)CC)=C(Cl)C1=O | 95* | · | 5 | 0 | 17 | 99 | ·
CCc1ccc2nc(NC(=O)c3ccc4c(=O)[nH]c(CN5CCOCC5)nc4c3)sc2c1 | -10 | 6 | 109* | -6 | -12 | · | +
Cc1ccc(C2=NCCn3c2c2ccc(C(F)(F)F)cc2[n+]3[O-])cc1 | · | 3 | · | · | · | 98 | ·
O=C(Nc1nccs1)c1cccc(N2C(=O)c3cccc4c([N+](=O)[O-])ccc(c34)C2=O)c1 | -35 | -6 | 52* | -42 | -1 | 103 | +

Assay outcomes deposited in PubChem by several laboratories.
